Reference: PubChem BioAssay
Results filed as inconclusive are left out.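 How the source made its calls, unless noted: active means viability increase at or above a cutoff of the median across tested compounds plus 3 SD (cut at about 8.5% in these data, passing the limit was not always enough); inconclusive means some gains above the cutoff, reason not given; inactive means the rest.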

How the values were obtained:
[1] = OD615 S. cerevisiae growth inhibition, permissive medium, pilot counter-assay, permissive growth control for S. cerevisiae lifespan shortening project (AID 705;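 active means growth inhibition above 25% in both replicates, a cutoff set 3 SD above the mean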); settings: OD615, 24 h, at 10 µM, active compounds read high
How it was run: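 System: engineered DeaD yeast; Medium: permissive raffinose/galactose medium; Compound dosing: 10 µM single dose, 0.25% DMSO; Incubation: 4 h cell pre-growth, 24 h exposure at 30 °C; Technique: OD at 615 nm; Evaluation: growth inhibition from lowered OD615 after 24 h.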

[2] = Restrictive medium S. cerevisiae growth inhibition, OD615, pilot screen of yeast lifespan reduction project, restrictive growth control (AID 706;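 active means growth inhibition above a set limit, 3 SD over mean compound inhibition, in both replicates, cut at about 43% in these data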;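 further: modified DeaD lifespan yeast strain shifted to restrictive glucose medium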); settings: OD615, 48 h, at 10 µM, active compounds read high
How it was run: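 Material: modified S. cerevisiae; buffer or medium: CSMM-D glucose medium; doses: one concentration, 10 µM final, 0.25% DMSO; incubation: 48 h compound exposure at 30 °C; detection: optical density at 615 nm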

[3] = viability gain of MRP-1-high H69AR cells under doxorubicin, pilot screen, MRP-1 activator project, CellTiter-Glo, duplicate (AID 807); settings: H69AR viability with doxorubicin, CellTiter-Glo luminescence; at 10 µM; active compounds read high;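 further: compound pretreatment 18-22 h then 72 h combined with doxorubicin; 0% = doxorubicin alone and 100% = vehicle without doxorubicin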
[4] = growth suppression of beta-catenin knockout HCT116, pilot screen, human colon tumor cells (AID 823;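 active means cell viability at or below a set limit in both duplicate runs, the limit being the all-compound median minus 4 SD, cut at about 23% in these data, passing the limit was not always enough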;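 further: 0% = wells killed by 20 µM Hyamine and 100% = untreated DMSO cell wells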); settings: CellTiter-Glo, 60 h, at 10 µM, active compounds read low
[5] = growth suppression of PTEN-deleted HCT116, pilot screen, cell-based, HCT116 clonal line, CellTiter-Glo (AID 824;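 active means viability at or below 27.92% in each of two runs, the all-compound median minus 4 SD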;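 further: 0% = 20 µM Hyamine control and 100% = vehicle cell control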); settings: 60 h, at 10 µM, active compounds read low
[6] = inhibitors of the yeast RAM network, pilot screen, dse1pr::URA3 reporter, 5-FOA selection (AID 869;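 active means inhibition over a set limit, the all-compound mean plus 3 SD, in both replicate runs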;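 further: 0% = DMSO wells with no growth and 100% = 10 µM 1-NA-PP1 with full growth; RAM network block rescues cells from 5-FOA so hits raise OD615 growth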); settings: S. cerevisiae dse1pr::URA3 5-FOA growth, OD615, 2 d; at 10 µM; active compounds read high; strain carries analog-sensitive mutant Cbk1 kinase
[7] = RAM signaling pathway blockade in yeast – S. cerevisiae, Pdr1DBD-CYC8 efflux-inhibited sensitized strain, primary screen (AID 1298;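 active means RAM network inhibition above 8.4% in each of two replicates, 3 SD over the compound average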;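 further: 0% = DMSO untreated cells without growth and 100% = 10 µM 1-NA-PP1 full growth; higher means more yeast growth rescued from 5-FOA killing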); settings: S. cerevisiae cbk1-as DSE1-URA3 strain, 5-FOA growth OD615, 2 d; at 50 µM; active compounds read high

CCOC(=O)c1sc2nc(NC(=O)C3CC3)sc2c1C
inactive: growth inhibition [1] -0.51% | growth inhibition [2] -2.08% | viability increase [3] -5.8% | viability [4] 86% | viability [5] 82.2% | inhibition [6] 4.2% | RAM network inhibition [7] 3.96%

CCn1cc(SCC(N)=O)c2ccccc21
inactive: growth inhibition [1] -13.8% | growth inhibition [2] -17.4% | viability increase [3] 0.17% | viability [4] 99.1% | viability [5] 92.3% | inhibition [6] 1.14% | RAM network inhibition [7] 8.71%

COC(=O)C1=C(C)N(C)C(C)=C(C(=O)OC)C1c1cccc(Br)c1
inactive: growth inhibition [1] -16.7% | growth inhibition [2] 0.915% | viability increase [3] 0.06% | viability [4] 72% | viability [5] 67.4% | inhibition [6] 0.57% | RAM network inhibition [7] 9.03%

CCOc1ccccc1NC(=O)CCS(=O)(=O)c1cccc2nonc12
inactive: growth inhibition [1] -15% | growth inhibition [2] -21.8% | viability increase [3] -4.44% | viability [4] 103% | viability [5] 96.3% | inhibition [6] 1.34% | RAM network inhibition [7] 5.48%

CC1=C(C(=O)OCc2ccccc2)C(c2ccc(N3CCOCC3)cc2)NC(=O)N1 (configuration not stated)
inactive: growth inhibition [1] -6.21% | growth inhibition [2] -3.42% | viability increase [3] 0.5% | viability [4] 100% | viability [5] 98.9% | inhibition [6] 0.99% | RAM network inhibition [7] 4.42%

CCSC1=C(C#N)C(c2ccc(C)s2)CC(=O)N1 (configuration not stated)
inactive: growth inhibition [1] -16.1% | growth inhibition [2] -6.45% | viability increase [3] -0.29% | viability [4] 95.8% | viability [5] 94.1% | inhibition [6] 0.425% | RAM network inhibition [7] 0.57%

COCCn1c(SCCN2CCOCC2)nc2c1c(=O)[nH]c(=O)n2C
inactive: growth inhibition [1] -0.205% | growth inhibition [2] -4.84% | viability increase [3] 0.95% | viability [4] 104% | viability [5] 101% | inhibition [6] 1.45% | RAM network inhibition [7] 5.47%

COc1ccc2nc(NC(=O)C3CCCN3S(=O)(=O)c3ccc(C)cc3)sc2c1 (configuration not stated)
inactive: growth inhibition [1] -6.88% | growth inhibition [2] -4% | viability increase [3] -1.48% | viability [4] 69.3% | viability [5] 72% | inhibition [6] 1.23% | RAM network inhibition [7] 6.79%

COc1ccc(-n2c(Cc3cc(=O)[nH]c(=O)[nH]3)nnc2SCC(=O)NC2CCCC2)cc1
inactive: growth inhibition [1] -0.575% | growth inhibition [2] 2.41% | viability increase [3] 1.47% | viability [4] 104% | viability [5] 107% | inhibition [6] 0.535% | RAM network inhibition [7] 3.15%

Cc1ccc2oc3c(c(=O)c2c1)C(c1ccc(F)cc1)N(CCCN1CCOCC1)C3=O (configuration not stated)
inactive: growth inhibition [1] -3.52% | growth inhibition [2] -0.585% | viability increase [3] -4.72% | viability [4] 91% | viability [5] 89.6% | inhibition [6] 0.595% | RAM network inhibition [7] 0.29%

Cc1cc(C)c(S(=O)(=O)Nc2ccc(OCC(=O)O)cc2)c(C)c1
inactive: growth inhibition [1] -6.34% | growth inhibition [2] -3.2% | viability increase [3] -0.81% | viability [4] 93.7% | viability [5] 90.5% | inhibition [6] -0.28% | RAM network inhibition [7] -0.63%

Cc1cc(C)cc(N(CC(=O)Nc2c(C)n(C)n(-c3ccccc3)c2=O)S(C)(=O)=O)c1
inactive: growth inhibition [1] -11.3% | growth inhibition [2] -11.2% | viability increase [3] -1.95% | viability [4] 96.2% | viability [5] 93.2% | inhibition [6] 0.71% | RAM network inhibition [7] 2.45%

Cc1noc(NS(=O)(=O)c2ccc(NC(=O)CCn3c(=O)oc4ccccc43)cc2)c1C
inactive: growth inhibition [1] 0.07% | growth inhibition [2] -7.86% | viability increase [3] -1.22% | viability [4] 97.7% | viability [5] 96.2% | inhibition [6] 1.24% | RAM network inhibition [7] 6.07%

CC1(C)Cc2c(sc3nc(-c4cccs4)n(N)c(=O)c23)CO1
inactive: growth inhibition [1] -10.5% | growth inhibition [2] 18.5% | viability increase [3] -6.5% | viability [4] 42.1% | viability [5] 45.5% | inhibition [6] 0.19% | RAM network inhibition [7] 1.7%

Cc1ccc(N2CC(c3nc4ccccc4[nH]3)CC2=O)c(C)c1 (configuration not stated)
inactive: growth inhibition [1] -14.1% | growth inhibition [2] -17% | viability increase [3] 0.06% | viability [4] 107% | viability [5] 94.4% | inhibition [6] 1.45% | RAM network inhibition [7] 0.01%

CC12CCC(C(=O)NCc3ccco3)(OC1=O)C2(C)C (configuration not stated)
inactive: growth inhibition [1] -9.57% | growth inhibition [2] -9.65% | viability increase [3] -2.96% | viability [4] 98.3% | viability [5] 93.2% | inhibition [6] 1.42% | RAM network inhibition [7] -0.27%

Oc1c(C(c2cccc(F)c2)N2CCN(Cc3ccccc3)CC2)sc2ncnn12 (configuration not stated)
inactive: growth inhibition [1] -6.58% | growth inhibition [2] 3.16% | viability increase [3] -0.83% | viability [4] 87.7% | viability [5] 80.7% | inhibition [6] 0.05% | RAM network inhibition [7] -2.27%

Cc1c(C(=O)N2CCN(C(=O)c3ccco3)CC2)sc2nc(-c3ccc(F)cc3)cn12
inactive: growth inhibition [1] -0.195% | growth inhibition [2] 3.62% | viability increase [3] -2.53% | viability [4] 91.8% | viability [5] 89.3% | inhibition [6] 0.195% | RAM network inhibition [7] 3.7%

CC1=C(C#N)C2C(/C1=N/O)C2(C)C (configuration not stated)
inactive: growth inhibition [1] -4.15% | growth inhibition [2] -6.87% | viability increase [3] -1.76% | viability [4] 95% | viability [5] 85.3% | inhibition [6] 0.79% | RAM network inhibition [7] 1.21%

CN1CCN(c2cc(=O)n(C3CCCCC3)c(=O)[nH]2)CC1
inactive: growth inhibition [1] -17.5% | growth inhibition [2] -8.34% | viability increase [3] 0.57% | viability [4] 101% | viability [5] 103% | inhibition [6] 1.9% | RAM network inhibition [7] 1.26%

O=C(CSc1nc2c([nH]c3ccccc32)c(=O)n1-c1cccc(Cl)c1)N1CCOCC1
inactive: growth inhibition [1] -16.6% | growth inhibition [2] -12.8% | viability increase [3] -3.3% | viability [4] 79.6% | viability [5] 79.9% | inhibition [6] 1.64% | RAM network inhibition [7] 3.01%

CCCc1cc(C(=O)NCC(C)C)no1
inactive: growth inhibition [1] -3.57% | growth inhibition [2] 13.8% | viability increase [3] 0.64% | viability [4] 109% | viability [5] 101% | inhibition [6] 1.85% | RAM network inhibition [7] 1.2%

CCN(CC)C(=O)CSc1ccccc1N
inactive: growth inhibition [1] -16.2% | growth inhibition [2] -9.23% | viability increase [3] -1.98% | viability [4] 89.5% | viability [5] 94.4% | inhibition [6] 0.885% | RAM network inhibition [7] 5.73%

Cc1c(C(=O)Nc2ccncc2)sc2nc(-c3ccccc3)cn12
inactive: growth inhibition [1] 0.39% | growth inhibition [2] 9.21% | viability increase [3] 2.2% | viability [4] 89.2% | viability [5] 89.2% | inhibition [6] 0.99% | RAM network inhibition [7] -1.99%

CC1CC(C)CN(c2nc3c(c(=O)[nH]c(=O)n3C)n2CCSc2nc3ccccc3o2)C1 (configuration not stated)
inactive: growth inhibition [1] -8.58% | growth inhibition [2] -7.3% | viability increase [3] -2.41% | viability [4] 93.2% | viability [5] 93.6% | inhibition [6] 0.335% | RAM network inhibition [7] -0.32%

CC(CNC(=O)c1ccc(Br)o1)NC(=O)c1ccc(Br)o1 (configuration not stated)
inactive: growth inhibition [1] -0.8% | growth inhibition [2] 2.43% | viability increase [3] -0.71% | viability [4] 99% | viability [5] 97.8% | inhibition [6] 1.46% | RAM network inhibition [7] 1.17%

CC(C)Oc1ccc(N2CC(C(=O)Nc3ccc4c(c3)OCO4)CC2=O)cc1 (configuration not stated)
inactive: growth inhibition [1] -13.3% | growth inhibition [2] -4.22% | viability increase [3] -0.37% | viability [4] 106% | viability [5] 99.5% | inhibition [6] 2.58% | RAM network inhibition [7] 4.96%

COC(=O)C1=C(C)NC(=O)CC1c1cccc(Cl)c1Cl (configuration not stated)
inactive: growth inhibition [1] -13.4% | growth inhibition [2] -7.53% | viability increase [3] -1.92% | viability [4] 103% | viability [5] 98% | inhibition [6] 2.15% | RAM network inhibition [7] 1.05%

Cc1ccnc(N2C(=O)c3ccccc3C2Nc2ccc3c(c2)OCCO3)c1 (configuration not stated)
inactive: growth inhibition [1] -12.4% | growth inhibition [2] 3.42% | viability increase [3] 1.16% | viability [4] 99.7% | viability [5] 90.1% | inhibition [6] 0.135% | RAM network inhibition [7] 3.93%

Cn1c(C(=O)NCCN2CCN(Cc3ccccc3)CC2)cc2c(=O)n(C)c3ccccc3c21
inactive: growth inhibition [1] -0.4% | growth inhibition [2] 5.33% | viability increase [3] -6.61% | viability [4] 78.5% | viability [5] 79% | inhibition [6] -0.115% | RAM network inhibition [7] 2.19%

CCOC(=O)CNC(=O)c1cn(CC(C)C)c(=O)c2cc(OC)c(OC)cc12
inactive: growth inhibition [1] -5.46% | growth inhibition [2] -6.08% | viability increase [3] -1.77% | viability [4] 105% | viability [5] 101% | inhibition [6] -0.375% | RAM network inhibition [7] 4.17%

COc1ccc(CCNC(=O)Cc2cc(=O)[nH]c(=O)[nH]2)cc1OC
inactive: growth inhibition [1] 6.42% | growth inhibition [2] 3% | viability increase [3] -0.97% | viability [4] 96.7% | viability [5] 97.6% | inhibition [6] 1.35% | RAM network inhibition [7] 1.23%

CC1(C)Nc2ccccc2N(CCC(=O)N2CCOCC2)C1=O
inactive: growth inhibition [1] -13.2% | growth inhibition [2] 0.485% | viability increase [3] -0.6% | viability [4] 92.9% | viability [5] 96.4% | inhibition [6] 0.905% | RAM network inhibition [7] 2.81%

S=c1sc2c(N3CCOCC3)ncnc2n1-c1ccccc1
inactive: growth inhibition [1] -11.6% | growth inhibition [2] 8.65% | viability increase [3] -3.12% | viability [4] 102% | viability [5] 94.9% | inhibition [6] 1.64% | RAM network inhibition [7] 4.8%

O=C(O)CCC(=O)N1CCc2cc(S(=O)(=O)Nc3ccc4c(c3)OCCO4)ccc21
inactive: growth inhibition [1] -4.35% | growth inhibition [2] -7.19% | viability increase [3] -1.45% | viability [4] 94% | viability [5] 96.3% | inhibition [6] 0.535% | RAM network inhibition [7] -1.56%

O=C(CCN1CCN(CCO)CC1)Nc1ccc(F)c(F)c1
inactive: growth inhibition [1] -1.65% | growth inhibition [2] -3.58% | viability increase [3] -2.29% | viability [4] 104% | viability [5] 101% | inhibition [6] 0.265% | RAM network inhibition [7] 2.01%
